Activity calls are given as the source filed them. No cut-off for these calls is given here.
Legend:
[1] = biological target: T1, Nuclear factor erythroid 2-related factor 2 (Mus musculus) (UniProt Q60795); test: Activation of Nrf2 in mouse CATH.a cells assessed as increase in total Nrf2 protein level after 24 hrs by western blot analysis; assay type: cell-based
T1 sequence (whole entry): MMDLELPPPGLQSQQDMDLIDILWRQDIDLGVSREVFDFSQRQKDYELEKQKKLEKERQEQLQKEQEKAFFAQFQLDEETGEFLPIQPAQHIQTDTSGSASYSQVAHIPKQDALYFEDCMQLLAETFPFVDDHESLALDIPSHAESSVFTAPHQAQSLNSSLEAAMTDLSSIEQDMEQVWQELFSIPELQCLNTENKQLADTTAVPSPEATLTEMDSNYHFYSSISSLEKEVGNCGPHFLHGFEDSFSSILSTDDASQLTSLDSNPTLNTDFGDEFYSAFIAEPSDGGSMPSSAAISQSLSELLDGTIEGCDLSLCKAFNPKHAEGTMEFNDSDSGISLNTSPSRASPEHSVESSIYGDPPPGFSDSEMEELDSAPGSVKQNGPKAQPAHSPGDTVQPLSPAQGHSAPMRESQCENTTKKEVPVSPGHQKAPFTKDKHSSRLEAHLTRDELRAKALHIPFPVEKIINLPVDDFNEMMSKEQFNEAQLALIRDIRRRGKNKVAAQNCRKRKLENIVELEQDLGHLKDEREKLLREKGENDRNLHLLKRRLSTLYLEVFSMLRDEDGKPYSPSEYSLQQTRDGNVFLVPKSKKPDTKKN
Outline: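 CATH.a cells (RPMI 1640, 8% horse serum, 4% FBS, 37 °C, 5% CO2) exposed to various concentrations for 24 h. Whole-cell lysate in RIPA buffer with protease inhibitors, 10% SDS-PAGE, Nrf2 immunoblot, chemiluminescence, densitometry normalized to β-actin. At least duplicate cultures, averaged, fold of untreated control ± SEM.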

[2] = biological target: T1, Nuclear factor erythroid 2-related factor 2 (Mus musculus); test: Induction of Nrf2 nuclear translocation in mouse CATH.a cells at 1 uM after 3 hrs by western blot analysis; assay type: cell-based
Outline: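 Mouse DAergic CATH.a cells treated at various concentrations for 3 h. Nuclei isolated by hypotonic HEPES buffer/NP-40 lysis, then nuclear proteins extracted in 400 mM NaCl HEPES buffer. Nrf2 Western blot with lamin B as nuclear marker, chemiluminescent detection, densitometry. At least duplicate cultures, expressed as fold induction over untreated control ± SEM.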

[3] = biological target: T1, Nuclear factor erythroid 2-related factor 2 (Mus musculus); test: Induction of Nrf2-dependent GCLC protein expression in mouse CATH.a cells at 0.1 uM after 24 hrs by western blot analysis; assay type: cell-based
Outline: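 Cells (CATH.a) exposed to graded concentrations for 24 h, lysed in RIPA buffer with protease inhibitors. Equal protein separated on 10% SDS gel, blotted; primary antibodies overnight at 4 °C, HRP secondary, chemiluminescence. Densitometry normalized to β-actin. At least duplicate cultures, fold of untreated control ± SEM.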

[4] = species on record: Mus musculus; test: Neuroprotection against BH4-induced mouse CATH.a cell death assessed as cell viability at >0.1 uM treated for 20 hrs prior to BH4 challenge for 24 hrs by ATP assay; assay type: functional
Outline: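 CATH.a cells (2.4 × 10⁴/well) pretreated with graded concentrations for 20 h, then challenged with 200 μM BH4 for a further 24 h. Viability as cellular ATP by CellTiter-Glo luminescence. At least duplicate cultures, percent of untreated control ± SEM, compared with BH4-treated cells.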

- Activity [1]: Dose-dependent effect
- Activity [2]: Active
- Activity [3]: inactive
Structure (SMILES): COc1ccccc1S(=O)(=O)/C=C/c1ccccc1Cl
- Activity [4]: Active
